Reference: ChEMBL document CHEMBL1629485, “Lead identification of conformationally restricted β-lactam type combretastatin analogues: synthesis, antiproliferative activity and tubulin targeting effects” (Eur J Med Chem, 2010)

Key:
[1] = test system: MDA-MB-231; test: Cytotoxicity against estrogen receptor deficient human MDA-MB-231 cells assessed as LDH release at 10 uM; assay type: functional
In short: (§1)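 After compound treatment, LDH was measured with a commercial LDH kit. Result is % cell lysis at 10 μM compound.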

[2] = test system: MCF7; test: Antiproliferative activity against human MCF7 cells expressing estrogen receptor after 72 hrs by MTT assay; assay type: functional, cell-based; conditions: MCF7, 72 h
[3] = test system: MDA-MB-231; test: Antiproliferative activity against estrogen receptor deficient human MDA-MB-231 cells after 72 hrs by MTT assay; assay type: functional, cell-based; conditions: MDA-MB-231, 72 h
In short: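 MCF-7 grown in Eagle's MEM with 10% FBS, 2 mM L-glutamine, penicillin/streptomycin and 1% non-essential amino acids; MDA-MB-231 grown in DMEM with 10% FBS, 2 mM L-glutamine and penicillin/streptomycin. Seeded at 2.5 × 10⁴ cells/mL, 24 h at 37 °C. Ethanol-stock compound, 1 nM–100 μM, 72 h, ethanol 1% v/v vehicle. MTT at 1 mg/mL final, 2 h dark, 37 °C, DMSO solubilised. Viability vs untreated control. IC50 is mean of three experiments in triplicate.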

[4] = test system: MCF7; test: Cytotoxicity against human MCF7 cells expressing estrogen receptor assessed as LDH release at 10 uM; assay type: functional; in short: as §1

Row | Structure (SMILES) | IC50 [2] [µM] | IC50 [3] [µM] | Activity [1] [%] | Activity [4] [%]
1 | COc1ccc(N2C(=O)CC2c2cc(OC)c(OC)c(OC)c2)cc1O (configuration not stated) | 0.25 | 0.27 | 6.6 | 2.3
2 | COc1ccc(C2N(c3cc(OC)c(OC)c(OC)c3)C(=O)C2(C)C)cc1O (configuration not stated) | 0.13 | 1.67 | 20 | 12
3 | COc1ccc(N2C(=O)C(C)C2c2cc(OC)c(OC)c(OC)c2)cc1O (configuration not stated) | 2.96 | 13 | 0 | 17
4 | COc1ccc(N2C(=O)C(C)(C)C2c2cc(OC)c(OC)c(OC)c2)cc1O (configuration not stated) | 4.04 | 3.19 | 12.1 | 11.5
5 | COc1cc(N2C(=O)CC2c2ccc(F)cc2)cc(OC)c1OC (configuration not stated) | 25.9 | 25.9 | 6.3 | 0
6 | COc1cc(OC)c(C2CC(=O)N2c2cc(OC)c(OC)c(OC)c2)cc1OC (configuration not stated) | 63.7 | 38.5 | 0 | 2.2
7 | COc1cc(C2CC(=O)N2c2cc(OC)c(OC)c(OC)c2)cc(OC)c1OC (configuration not stated) | 168 | 94.4 | 0 | 1.9
8 | COc1cc(N2C(=O)CC2c2ccc(OC)c(OC)c2OC)cc(OC)c1OC (configuration not stated) | 0.31 | 2.83 | 9 | 8
9 | COc1ccc(C2CC(=O)N2c2cc(OC)c(OC)c(OC)c2)cc1OC (configuration not stated) | 1.64 | 0.97 | 15 | 5
10 | COc1ccc(C2N(c3cc(OC)c(OC)c(OC)c3)C(=O)C2(C)C)cc1OC (configuration not stated) | 0.344 | 1.46 | 12 | 14
11 | COc1cc(N2C(=O)CC2c2cccs2)cc(OC)c1OC (configuration not stated) | 21.6 | 34.5 | 15 | 20
12 | COc1ccc2cc(C3CC(=O)N3c3cc(OC)c(OC)c(OC)c3)ccc2c1 (configuration not stated) | 1.51 | 13.2 | 18 | 13.5
13 | COc1ccc(/C=C\c2cc(OC)c(OC)c(OC)c2)cc1O [COMBRETASTATIN A4] |  |  | 4.3 | 5.6

Continued, in another order:

Row | IC50 [2] [µM] | IC50 [3] [µM] | Structure (SMILES) | Activity [1] [%] | Activity [4] [%]
14 | 0.01 | 0.047 | COc1ccc(C2C(C)C(=O)N2c2cc(OC)c(OC)c(OC)c2)cc1O (configuration not stated) | 25 | 15
15 | 0.039 | 0.21 | COc1ccc(C2CC(=O)N2c2cc(OC)c(OC)c(OC)c2)cc1 (configuration not stated) | 1.1 | 1.5
16 | 0.047 | 0.127 | COc1ccc(C2C(C)C(=O)N2c2cc(OC)c(OC)c(OC)c2)cc1 (configuration not stated) | 4.5 | 5.7
17 | 0.265 | 1.15 | COc1ccc(C2N(c3cc(OC)c(OC)c(OC)c3)C(=O)C2(C)C)cc1 (configuration not stated) | 16 | 12
18 | 2.96 | 8.84 | COc1ccc(C2C(C)C(=O)N2c2cc(OC)c(OC)c(OC)c2)cc1OC (configuration not stated) | 6.1 | 7.5
19 | 1.12 | 4.5 | COc1ccc(C2CC(=S)N2c2cc(OC)c(OC)c(OC)c2)cc1 (configuration not stated) | 3 | 16
20 | 0.89 | 9.26 | COc1ccc(C2C(C)C(=S)N2c2cc(OC)c(OC)c(OC)c2)cc1 (configuration not stated) | 5.1 | 3.2
21 | 0.35 | 1.33 | COc1ccc(C2N(c3cc(OC)c(OC)c(OC)c3)C(=S)C2(C)C)cc1 (configuration not stated) | 8 | 5.5
